Published values from different studies.
Compare with care: the assays were run in different laboratories.
Target: Serine/threonine-protein kinase pim-3 (PIM3, Homo sapiens, UniProt Q86V86)

| Compound | read-out | technique | tested at | remaining binding [%] |
| --- | --- | --- | --- | --- |
| CC(=O)Nc1c(C(C)=O)c(=O)n(C)c2nc(-c3ccc(Cl)cc3Cl)c(-c3ccc(Cl)cc3)cc12 | cell-free assay | competition with immobilised ligand | 1 µM | 100 |
| COc1ncc2cc3ccccc3nc2c1C#N | cell-free assay | competition with immobilised ligand | 5 µM | 79 |
| C[C@@H]1CN(c2ccc3ncc(-c4ccc5[nH]nc(C6CC6)c5c4)n3n2)C[C@H](C)O1 | binding | competition with immobilised ligand | 50 nM | 81 |
| c1cncc(-c2cccc(Nc3nccc(NC4CCCCC4)n3)c2)c1 | binding | competition with immobilised ligand | 10 µM | 71 |
| O=C(c1ccc(Nc2ncc(Cl)c(-c3ccc(Cl)s3)n2)cc1)N1CCC(N2CCCC2)CC1 | binding | competition with immobilised ligand | 1 µM | 73 |
| O=C1CCc2cc(Nc3cc(OC4CCOCC4)c([N+](=O)[O-])cc3Cl)ccc2N1 | cell-free assay | competition with immobilised ligand | 1 µM | 100 |
| Nc1ncc2c(n1)-c1c([nH]c3ccc(C#CC4CC4)cc13)CCCC2 | binding | competition with immobilised ligand | 1 µM | 76 |
| COc1ccc2c(c1)O[C@H](c1ccc(OC)c(OC)c1)C[C@@H]2NC(=O)C1(c2ccc3c(c2)OC(F)(F)O3)CC1 | cell-free assay | competition with immobilised ligand | 1 µM | 100 |
| COc1cnc(Nc2cccc(S(N)(=O)=O)c2)nc1N1CCN(c2ccccc2)C(=O)C1 | binding | competition with immobilised ligand | 1 µM | 100 |
| Cc1cnc(Nc2ccc(C(=O)N3CCC(N4CCCC4)CC3)cc2)nc1-c1cc2ccccc2s1 | binding | competition with immobilised ligand | 1 µM | 60 |
| CNC(=O)[C@@H]1CC[C@@H](n2c(-c3ccc4cnccc4c3)nc3ccc(C(=O)NCc4cccc(C(N)=O)c4)cc32)C1 | binding | competition with immobilised ligand | 1 µM | 100 |
| CSc1cccnc1N1CCN(Cc2nc3ccccc3[nH]2)CC1 | cell-free assay | competition with immobilised ligand | 1 µM | 94 |
| CN(C)c1nccc(-c2cnn3ncccc23)n1 | binding |  | 1 µM | 56 |
| C=CC(=O)N1CCC(C(=O)NCC(=O)N2CCN(c3nc(-c4cnc(N)nc4C(F)F)nc(N4CCOCC4)n3)CC2)CC1 | binding | competition with immobilised ligand | 1 µM | 97 |
| C[C@H]1CCN(c2nccc(-c3cnn4ncccc34)n2)C1 | binding |  | 1 µM | 81 |
| CCCOc1ccc([C@@H]2[C@@H](C(=O)O)[C@H](c3ccc4c(c3)OCO4)CN2CC(=O)Nc2c(CC)cccc2CC)cc1 | cell-free assay | competition with immobilised ligand | 1 µM | 95 |
| CN(c1nccc(-c2cnn3ncccc23)n1)C1CC1 | binding |  | 1 µM | 100 |
| O=C(Nc1c[nH]nc1C(=O)NC1CCNCC1)c1cc(F)cc(F)c1 | binding | competition with immobilised ligand | 1 µM | 88 |
| N[C@H]1CCN(c2nccc(-c3cnn4ncccc34)n2)C1 | binding |  | 1 µM | 79 |
| O=C(c1ccc(Nc2ncc(Cl)c(-c3cc4ccccc4s3)n2)cc1)N1CCC(N2CCCC2)CC1 | binding | competition with immobilised ligand | 1 µM | 75 |
| C[C@H](c1cccc(C#N)c1)n1cc(Cl)cc(C(N)=O)c1=N | cell-free assay | competition with immobilised ligand | 1 µM | 100 |
| CN(CCCC(F)(F)F)c1nccc(-c2cnn3ncccc23)n1 | binding |  | 1 µM | 100 |
| COc1ccc2c(O[C@@H]3C[C@H]4C(=O)N[C@]5(C(=O)O)CC5/C=C\CCCCC[C@H](NC(=O)OC5CCCC5)C(=O)N4C3)cc(-c3csc(NC(=O)C(C)C)n3)nc2c1C (stereo partly drawn) | cell-free assay | competition with immobilised ligand | 1 µM | 94 |
| Cc1cnn2ncc(-c3ccnc(N(C)C)n3)c2c1 | binding |  | 1 µM | 85 |
